What all share (format): functional
Test [1] has as its system Streptococcus pyogenes. Kind of test: Minimum inhibitory concentration against Streptococcus pyogenes 4. In outline:
(§1)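 Broth MIC determination: serial 2-fold dilutions in Mueller-Hinton broth by standard methodology; the lowest concentration inhibiting growth is reported as the MIC, in nmol/mL.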

Test [2] concerns Pseudomonas aeruginosa. Kind of test: Minimum inhibitory concentration against Pseudomonas aeruginosa ATCC 27853. In outline:
as §1

Test [3] relates to Pseudomonas aeruginosa. Kind of test: Evaluated for the minimum inhibitory concentration against Pseudomonas aeruginosa 18S/H (Class Id beta-lactamase overproducer). In outline:
(§2)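 MIC by serial 2-fold dilution in Mueller-Hinton broth; results given as minimum inhibitory concentrations (nmol/mL).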

Test [4] relates to Proteus vulgaris. Description: Evaluated for the minimum inhibitory concentration against Proteus vulgaris 1028 BC (Class Ic beta-lactamase overproducer. A digest of the protocol: as §2
The test system of test [5] is Streptococcus pneumoniae. Kind of test: Minimum inhibitory concentration against Streptococcus pneumoniae 6301. A digest of the protocol: as §1
Test [6] has as its system Escherichia coli. Description: Evaluated for the minimum inhibitory concentration against Escherichia coli UB 1005. In outline: as §2
Test [7] deals with Staphylococcus aureus. Kind of test: Minimum inhibitory concentration against Staphylococcus aureus 95 (Methicillin-resistant, high-level beta-lactamase producer). A digest of the protocol: (§3)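 Serial 2-fold broth dilution in Mueller-Hinton broth, run by standard methodology; read-out is the minimum inhibitory concentration (MIC).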
Test [8] concerns Staphylococcus aureus. Description: Evaluated for the minimum inhibitory concentration against Staphylococcus aureus 1059B ( inducible, high level beta-lactamase producer). A digest of the protocol:
as §3

For test [9], the system named is Proteus vulgaris. Description: Minimum inhibitory concentration against Proteus vulgaris 1028 BC (Class Ic beta-lactamase overproducer). In outline: as §1
Test [10] relates to Staphylococcus aureus. Description: In vitro antibacterial activity was determined against Staphylococcus aureus 1059B ( inducible, high level beta-lactamase producer). In outline:
as §1

Another test deals with Proteus mirabilis. Description: In vitro antibacterial activity was determined against Proteus mirabilis 90. A digest of the protocol: as §2
The subject of test [11] is Streptococcus pneumoniae. Kind of test: In vitro antibacterial activity was determined against Streptococcus pneumoniae 6301. In outline:
as §1

Test [12] concerns Streptococcus pyogenes. Kind of test: In vitro antibacterial activity was determined against Streptococcus pyogenes 4. In outline: as §1
For the next test, the system named is Enterococcus faecalis. Description: In vitro antibacterial activity was determined against Enterococcus faecalis ATCC 29212. In outline:
as §2

In test [13] the test system is Pseudomonas aeruginosa. Description: In vitro antibacterial activity was determined against Pseudomonas aeruginosa ATCC 27853. In outline: as §1
For test [14], the system named is Escherichia coli. Kind of test: In vitro antibacterial activity was determined against Escherichia coli UB 1005. A digest of the protocol:
as §2

The subject of test [15] is Enterobacter cloacae. Description: In vitro antibacterial activity was determined against Enterobacter cloacae P99. In outline:
as §2

Test [16] concerns Staphylococcus aureus. Kind of test: In vitro antibacterial activity was determined against Staphylococcus aureus ATCC 29213 ( inducible, low level beta-lactamase producer). A digest of the protocol: as §1
Test [17] concerns Pseudomonas aeruginosa. Kind of test: In vitro antibacterial activity was determined against Pseudomonas aeruginosa 18S/H ( Class Id beta-lactamase overproducer). A digest of the protocol:
as §1

The subject of test [18] is Escherichia coli. Kind of test: In vitro antibacterial activity was determined against Escherichia coli TEM-1 (TEM-1 (class IIIa) beta-lactamase producer). In outline:
as §2

The subject of a further test is Serratia marcescens. Description: In vitro antibacterial activity was determined against Serratia marcescens 1071. In outline: as §1
In test [19] the test system is Proteus vulgaris. Description: In vitro antibacterial activity was determined against Proteus vulgaris 1028 BC ( Class Ic beta-lactamase overproducer. In outline: as §2
In test [20] the test system is Staphylococcus aureus. Description: In vitro antibacterial activity was determined against Staphylococcus aureus 95 (Methicillin-resistant, high-level beta-lactamase producer). In outline: as §3
The next test deals with Citrobacter freundii. Kind of test: In vitro antibacterial activity was determined against Citrobacter freundii BS-16. In outline: as §2
Test [21] concerns Pseudomonas aeruginosa. Kind of test: In vitro antibacterial activity was determined against Pseudomonas aeruginosa 18S/H (Class Id beta-lactamase overproducer). A digest of the protocol:
as §1

The test system of test [22] is Proteus vulgaris. Description: In vitro antibacterial activity was determined against Proteus vulgaris 1028 BC (Class Ic beta-lactamase overproducer. In outline: as §2
Test [23] concerns Staphylococcus aureus. Description: In vitro antibacterial activity was determined against Staphylococcus aureus 1059B (inducible, high level beta-lactamase producer). In outline: as §3
Test [24] concerns Staphylococcus aureus. Description: In vitro antibacterial activity was determined against Staphylococcus aureus ATCC 29213 (inducible, low level beta-lactamase producer). In outline: as §3
Test [25] concerns Enterobacter cloacae. Description: In vitro antibacterial activity was determined against Enterobacter cloacae P99 (Class Ia beta-lactamase overproducer). A digest of the protocol: as §2
The test system of test [26] is Pseudomonas aeruginosa. Kind of test: Evaluated for the minimum inhibitory concentration against Pseudomonas aeruginosa 18S/H ( Class Id beta-lactamase overproducer). A digest of the protocol: as §2
Test [27] has as its system Pseudomonas aeruginosa. Kind of test: Evaluated for the minimum inhibitory concentration against Pseudomonas aeruginosa ATCC 27853. In outline:
as §2

In test [28] the test system is Enterobacter cloacae. Description: Evaluated for the minimum inhibitory concentration against Enterobacter cloacae P99 ( Class Ia beta-lactamase overproducer). A digest of the protocol: as §2

Values after ≈ are worked out from the molar mass of the structure shown. Where only a bound is given, the exact number is not on record here.

One may read the MIC as the lowest concentration that inhibits growth of the organism. Low readings indicate greater potency, high ones weaker potency.

`CCn1cc(C(=O)OCC2=C(C(=O)O)N3C(=O)[C@@H](NC(=O)/C(=N/OC)c4csc(N)n4)C3SC2)c(=O)c2cc(F)c(N3CCSCC3)cc21` (some centres not stated): the MIC is under 0.008 µg/mL against Streptococcus pyogenes [1]; 128 µg/mL (≈ 175 µM) in the test on Pseudomonas aeruginosa [2]; 8 µg/mL (≈ 10.9 µM) in the test with Pseudomonas aeruginosa [3]; 2 µg/mL (≈ 2.73 µM) in the test with Proteus vulgaris [4]; 0.016 µg/mL (≈ 0.0219 µM) against Streptococcus pneumoniae [5]; 1 µg/mL (≈ 1.37 µM) with Escherichia coli [6]. The MIC with Staphylococcus aureus [7] came out at 0.5 µg/mL (≈ 0.683 µM).

For `CCn1cc(C(=O)OCC2=C(C(=O)O)N3C(=O)[C@@H](NC(=O)COc4ccccc4)C3SC2)c(=O)c2cc(F)c(N3CCSCC3)cc21` (some centres not stated), the MIC with Staphylococcus aureus [8] is 0.25 µg/mL (≈ 0.366 µM); in the test on Streptococcus pyogenes [1], 4 µg/mL (≈ 5.86 µM); against Pseudomonas aeruginosa [2], 128 µg/mL (≈ 187 µM); against Pseudomonas aeruginosa [3], 64 µg/mL (≈ 93.7 µM); with Proteus vulgaris [9], 1 µg/mL (≈ 1.46 µM); in the test with Streptococcus pneumoniae [5], 2 µg/mL (≈ 2.93 µM). In the test with Staphylococcus aureus [7], this compound gave an MIC of 0.5 µg/mL (≈ 0.732 µM).

As to `CCn1cc(C(=O)OCC2=C(C(=O)O)N3C(=O)[C@@H](NC(=O)COc4ccccc4)C3SC2)c(=O)c2ccc(C)nc21` (some centres not stated), the MIC is 0.5 µg/mL (≈ 0.864 µM) against Staphylococcus aureus [10], 32 µg/mL (≈ 55.3 µM) in the test with Proteus mirabilis, under 0.008 µg/mL in the test with Streptococcus pneumoniae [11] and 0.063 µg/mL (≈ 0.109 µM) with Streptococcus pyogenes [12].

On to `CCn1cc(C(=O)OCC2=C(C(=O)O)N3C(=O)[C@@H](NC(=O)/C(=N/OC)c4csc(N)n4)C3SC2)c(=O)c2cc3c(cc21)OCO3` (some centres not stated), for which the MIC against Pseudomonas aeruginosa [2] came to 128 µg/mL (≈ 195 µM); with Pseudomonas aeruginosa [3], 16 µg/mL (≈ 24.4 µM); against Proteus vulgaris [4], 0.25 µg/mL (≈ 0.381 µM); in the test with Staphylococcus aureus [7], 4 µg/mL (≈ 6.09 µM).

On to `CC(=O)OCC1=C(C(=O)O)N2C(=O)[C@@H](NC(=O)COc3ccccc3)C2SC1` (some centres not stated), for which the MIC against Enterococcus faecalis was 64 µg/mL (≈ 157 µM); in the test on Pseudomonas aeruginosa [13], over 128 µg/mL; with Staphylococcus aureus [10], 0.25 µg/mL (≈ 0.615 µM); with Escherichia coli [14], 64 µg/mL (≈ 157 µM); with Proteus mirabilis, 64 µg/mL (≈ 157 µM); with Enterobacter cloacae [15] it was over 128 µg/mL. Moreover, the MIC with Staphylococcus aureus [16] is 0.5 µg/mL (≈ 1.23 µM); in the test on Streptococcus pneumoniae [11], 0.25 µg/mL (≈ 0.615 µM); against Pseudomonas aeruginosa [17] it was over 128 µg/mL; with Escherichia coli [18], over 128 µg/mL; against Streptococcus pyogenes [12], 0.063 µg/mL (≈ 0.155 µM); with Serratia marcescens, over 128 µg/mL. Also, the MIC against Proteus vulgaris [19], in the test on Staphylococcus aureus [20] and in the test on Citrobacter freundii was over 128 µg/mL throughout.

Regarding `CCn1cc(C(=O)O)c(=O)c2cc(F)c(-n3cccc3)cc21` [IRLOXACIN], the MIC with Pseudomonas aeruginosa [21] was 64 µg/mL (≈ 213 µM); in the test on Enterococcus faecalis it was 2 µg/mL (≈ 6.66 µM); against Proteus vulgaris [22], 0.5 µg/mL (≈ 1.67 µM); with Staphylococcus aureus [23], 0.125 µg/mL (≈ 0.416 µM); against Proteus mirabilis, 64 µg/mL (≈ 213 µM); against Streptococcus pneumoniae [11], 16 µg/mL (≈ 53.3 µM). For the same compound, the MIC is 1 µg/mL (≈ 3.33 µM) against Escherichia coli [18]; over 128 µg/mL against Streptococcus pyogenes [12]; 0.5 µg/mL (≈ 1.67 µM) against Serratia marcescens; 0.125 µg/mL (≈ 0.416 µM) in the test on Staphylococcus aureus [24]; 0.125 µg/mL (≈ 0.416 µM) against Staphylococcus aureus [20]; 0.5 µg/mL (≈ 1.67 µM) in the test on Enterobacter cloacae [25]. The compound also returned an MIC against Citrobacter freundii of 64 µg/mL (≈ 213 µM).

For the compound `CCn1cc(C(=O)OCC2=C(C(=O)O)N3C(=O)[C@@H](NC(=O)COc4ccccc4)C3SC2)c(=O)c2cc(F)c(-n3cccc3)cc21` (some centres not stated), the MIC in the test on Streptococcus pyogenes [1] is 2 µg/mL (≈ 3.09 µM); in the test on Pseudomonas aeruginosa [2], over 128 µg/mL; in the test on Pseudomonas aeruginosa [3] it was 128 µg/mL (≈ 198 µM); with Proteus vulgaris [9], 16 µg/mL (≈ 24.7 µM); with Streptococcus pneumoniae [5] it was 2 µg/mL (≈ 3.09 µM); in the test with Staphylococcus aureus [7], 0.5 µg/mL (≈ 0.773 µM).

As to `CCN1CCN(C(=O)NC(C(=O)N[C@@H]2C(=O)N3C(C(=O)O)=C(COC(=O)c4cn(CC)c5cc(N6CCSCC6)c(F)cc5c4=O)CSC23)c2ccccc2)C(=O)C1=O` (some centres not stated), the MIC in the test on Streptococcus pyogenes [1] worked out at 0.016 µg/mL (≈ 0.0188 µM); against Proteus vulgaris [9] it was 64 µg/mL (≈ 75.3 µM); against Pseudomonas aeruginosa [26], 32 µg/mL (≈ 37.7 µM); against Streptococcus pneumoniae [5] it was 0.125 µg/mL (≈ 0.147 µM); with Pseudomonas aeruginosa [27] it was 64 µg/mL (≈ 75.3 µM); in the test with Staphylococcus aureus [7] it was 1 µg/mL (≈ 1.18 µM).

`CCn1cc(C(=O)OCC2=C(C(=O)O)N3C(=O)[C@@H](NC(=O)/C(=N/OC)c4csc(N)n4)C3SC2)c(=O)c2cc(F)c(N3CCN(C=O)CC3)cc21` (some centres not stated): the MIC is over 128 µg/mL with Pseudomonas aeruginosa [2], 32 µg/mL (≈ 43.1 µM) against Pseudomonas aeruginosa [3], 8 µg/mL (≈ 10.8 µM) against Proteus vulgaris [9] and 8 µg/mL (≈ 10.8 µM) with Staphylococcus aureus [7].

`CCn1cc(C(=O)OCC2=C(C(=O)O)N3C(=O)[C@@H](NC(=O)COc4ccccc4)C3SC2)c(=O)c2cc(F)c(N3CCCC3)cc21` (some centres not stated): the MIC against Pseudomonas aeruginosa [2] is over 128 µg/mL; in the test on Pseudomonas aeruginosa [3] it was 32 µg/mL (≈ 49.2 µM); against Proteus vulgaris [4], 32 µg/mL (≈ 49.2 µM); in the test with Streptococcus pneumoniae [5] it was under 0.008 µg/mL; against Staphylococcus aureus [7], 0.5 µg/mL (≈ 0.768 µM).

For `CCn1cc(C(=O)OCC2=C(C(=O)O)N3C(=O)[C@@H](NC(=O)COc4ccccc4)C3SC2)c(=O)c2cc(F)c(N3CCN(C=O)CC3)cc21` (some centres not stated), the MIC in the test on Pseudomonas aeruginosa [2] was found to be 128 µg/mL (≈ 185 µM); in the test with Proteus vulgaris [9], 4 µg/mL (≈ 5.77 µM); with Pseudomonas aeruginosa [26] it was 8 µg/mL (≈ 11.5 µM); against Enterobacter cloacae [28] it was 2 µg/mL (≈ 2.88 µM); against Escherichia coli [6], 128 µg/mL (≈ 185 µM); in the test on Staphylococcus aureus [7], 2 µg/mL (≈ 2.88 µM).

The values are drawn from ChEMBL document CHEMBL1125107, “Cephalosporin 3'-quinolone esters with a dual mode of action” (J Med Chem, 1990).
